Results as given in ChEMBL document CHEMBL1129036, “Bisindolylmaleimides linked to DNA minor groove binding lexitropsins: synthesis, inhibitory activity against topoisomerase I, and biological evaluation” (J Med Chem, 1996).
≈ marks a conversion by molar mass, not a printed value.

What was measured:
[1] = biological target: T1, DNA topoisomerase 1 (Homo sapiens) (UniProt P11387); assay: Topoisomerase I DNA relaxation activity was evaluated by Fluorescence assay using Ethidium Bromide after heat denaturation of pBR322 DNA at concentration 100 uM; conditions: Escherichia coli
T1 sequence (whole entry): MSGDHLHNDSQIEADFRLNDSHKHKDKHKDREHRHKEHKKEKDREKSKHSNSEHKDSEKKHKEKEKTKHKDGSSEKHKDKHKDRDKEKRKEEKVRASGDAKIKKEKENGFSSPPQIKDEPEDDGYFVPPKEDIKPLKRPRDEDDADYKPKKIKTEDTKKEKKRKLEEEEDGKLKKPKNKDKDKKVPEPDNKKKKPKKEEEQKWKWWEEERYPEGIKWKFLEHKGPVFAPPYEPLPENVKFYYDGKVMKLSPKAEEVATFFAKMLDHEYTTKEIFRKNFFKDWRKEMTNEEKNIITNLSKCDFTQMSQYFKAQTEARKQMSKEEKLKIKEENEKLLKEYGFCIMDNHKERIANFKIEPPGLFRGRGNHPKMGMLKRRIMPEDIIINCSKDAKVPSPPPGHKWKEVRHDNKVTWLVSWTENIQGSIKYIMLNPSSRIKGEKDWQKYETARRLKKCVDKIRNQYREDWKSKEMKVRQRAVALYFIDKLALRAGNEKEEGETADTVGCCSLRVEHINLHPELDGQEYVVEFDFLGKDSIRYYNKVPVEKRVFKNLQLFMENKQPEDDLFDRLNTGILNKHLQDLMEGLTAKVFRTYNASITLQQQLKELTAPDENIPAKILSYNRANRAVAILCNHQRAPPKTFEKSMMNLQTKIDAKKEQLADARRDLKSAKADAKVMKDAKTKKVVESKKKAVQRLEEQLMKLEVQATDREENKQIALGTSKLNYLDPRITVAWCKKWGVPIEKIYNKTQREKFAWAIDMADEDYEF
Summary of the method: (§1)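 0.25 µg pBR322 DNA with ligand plus topoisomerase I (0.5 unit), 30 min at 37 °C. Then ethidium bromide buffer added (0.5 µg/mL EtBr, 20 mM K₃PO₄, 0.5 mM EDTA, pH 12). Fluorescence read at ex 525/em 600 nm before and after heat denaturation of DNA; percent change vs control.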

[2] = biological target: T1, DNA topoisomerase 1 (Homo sapiens); assay: Topoisomerase I DNA relaxation activity was evaluated by Fluorescence assay using Ethidium Bromide after heat denaturation of pBR322 DNA at concentration 50 uM; conditions: Escherichia coli; summary of the method: as §1
[3] = biological target: T1, DNA topoisomerase 1 (Homo sapiens); assay: Topoisomerase I DNA relaxation activity was evaluated by Fluorescence assay using Ethidium Bromide before heat denaturation of pBR322 DNA at concentration 100 uM; conditions: Escherichia coli; summary of the method: as §1
[4] = biological target: T1, DNA topoisomerase 1 (Homo sapiens); assay: Topoisomerase I DNA relaxation activity was evaluated by Fluorescence assay using Ethidium Bromide before heat denaturation of pBR322 DNA at concentration 50 uM; conditions: Escherichia coli; summary of the method: as §1
[5] = In vitro cytotoxicity against KB cancer cell line (ATCC CCL 17).; type: cell-based; conditions: human, KB cancer cells (ATCC CCL 17); read-out: TD50 (the source's name)
Summary of the method: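 KB cells grown in Eagle's MEM with 10% calf serum, 37 °C, humidified 5% CO₂. Seeded at 3 × 10³ cells/mL, cultured 24 h, then compound added in triplicate at several concentrations for 3 days. TD50 is the concentration giving 50% reduction in cell count; average of ≥3 determinations.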

[6] = biological target: T1, DNA topoisomerase 1 (Homo sapiens); conditions: Escherichia coli; at 25 µM
[7] = biological target: T1, DNA topoisomerase 1 (Homo sapiens); conditions: Escherichia coli; at 25 µM; remark: listed apart in the source
[8] = biological target: T1, DNA topoisomerase 1 (Homo sapiens); assay: Topoisomerase I […] was evaluated by Fluorescence assay using Ethidium Bromide after heat denaturation of pBR322 DNA at concentration 100 uM; conditions: Escherichia coli
Summary of the method: (§2)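 0.25 µg pBR322 DNA incubated with ligand alone, no enzyme, 30 min at 37 °C. Ethidium bromide buffer added (0.5 µg/mL EtBr, 20 mM K₃PO₄, 0.5 mM EDTA, pH 12). Fluorescence measured at ex 525/em 600 nm before and after heat denaturation of DNA; percent change vs control.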

[9] = biological target: T1, DNA topoisomerase 1 (Homo sapiens); assay: Topoisomerase I […] was evaluated by Fluorescence assay using Ethidium Bromide after heat denaturation of pBR322 DNA at concentration 250 uM; conditions: Escherichia coli; summary of the method: as §2
[10] = biological target: T1, DNA topoisomerase 1 (Homo sapiens); assay: Topoisomerase I […] was evaluated by Fluorescence assay using Ethidium Bromide after heat denaturation of pBR322 DNA at concentration 25 uM; conditions: Escherichia coli; at 25 µM
Summary of the method: (§3)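 0.25 µg pBR322 DNA incubated with ligand for 30 min at 37 °C without topoisomerase I (DNA and compound only). Ethidium bromide buffer then added (0.5 µg/mL ethidium bromide, 20 mM K₃PO₄, 0.5 mM EDTA, pH 12). Fluorescence read at excitation 525 nm and emission 600 nm, before and after heat denaturation of the DNA. Reported as percent change from control.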

[11] = biological target: T1, DNA topoisomerase 1 (Homo sapiens); assay: Topoisomerase I DNA relaxation activity was evaluated by Agarose Gel Electrophoresis test at concentration 100 uM; conditions: Escherichia coli
Summary of the method: (§4)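 Relaxation of 0.25 µg supercoiled pBR322 DNA by 0.5 unit topoisomerase I, 30 min at 37 °C with ligand (25–250 µM), final volume 10 µL. SDS-containing loading buffer added, further 30 min at 37 °C. Agarose gel run overnight, stained with ethidium bromide (0.5 µg/mL), photographed. Percent supercoiled DNA remaining by laser densitometry, scored in bands (<10% to 75–100%).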

[12] = biological target: T1, DNA topoisomerase 1 (Homo sapiens); assay: Topoisomerase I DNA relaxation activity was evaluated by Agarose Gel Electrophoresis test at concentration 250 uM; conditions: Escherichia coli; summary of the method: as §4
[13] = biological target: T1, DNA topoisomerase 1 (Homo sapiens); assay: Topoisomerase I DNA relaxation activity was evaluated by Agarose Gel Electrophoresis test at concentration 25 uM; conditions: Escherichia coli; at 25 µM
Summary of the method: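 0.25 µg supercoiled pBR322 DNA and 0.5 unit topoisomerase I incubated with ligand for 30 min at 37 °C (10 µL final). Equal volume loading buffer with SDS added, a further 30 min at 37 °C, agarose gel run overnight, ethidium bromide stained. Supercoiled DNA remaining quantified by laser densitometry of the photographed gel. Scored as % inhibition bands (<10% to 75-100%).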

[14] = biological target: T1, DNA topoisomerase 1 (Homo sapiens); assay: Topoisomerase I DNA relaxation activity was evaluated by Agarose Gel Electrophoresis test at concentration 50 uM; conditions: Escherichia coli; summary of the method: as §4
[15] = biological target: T1, DNA topoisomerase 1 (Homo sapiens); assay: Topoisomerase I DNA relaxation activity was evaluated by Fluorescence assay using Ethidium Bromide after heat denaturation of pBR322 DNA at concentration 25 uM; conditions: Escherichia coli; at 25 µM
Summary of the method: (§5)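 0.25 µg pBR322 DNA incubated with ligand and topoisomerase I (0.5 unit) for 30 min at 37 °C. Ethidium bromide buffer then added (0.5 µg/mL ethidium bromide, 20 mM K₃PO₄, 0.5 mM EDTA, pH 12). Fluorescence read at excitation 525 nm and emission 600 nm, before and after heat denaturation of the DNA. Reported as percent change from control.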

[16] = biological target: T1, DNA topoisomerase 1 (Homo sapiens); assay: Topoisomerase I DNA relaxation activity was evaluated by Fluorescence assay using Ethidium Bromide before heat denaturation of pBR322 DNA at concentration 250 uM; conditions: Escherichia coli; summary of the method: as §1
[17] = biological target: T1, DNA topoisomerase 1 (Homo sapiens); assay: Topoisomerase I DNA relaxation activity was evaluated by Fluorescence assay using Ethidium Bromide before heat denaturation of pBR322 DNA at concentration 25 uM; conditions: Escherichia coli; at 25 µM; summary of the method: as §5
[18] = biological target: T1, DNA topoisomerase 1 (Homo sapiens); assay: Topoisomerase I […] was evaluated by Fluorescence assay using Ethidium Bromide after heat denaturation of pBR322 DNA at concentration 50 uM; conditions: Escherichia coli; summary of the method: as §2
[19] = biological target: T1, DNA topoisomerase 1 (Homo sapiens); assay: Topoisomerase I […] was evaluated by Fluorescence assay using Ethidium Bromide before heat denaturation of pBR322 DNA at concentration 100 uM; conditions: Escherichia coli; summary of the method: as §2
[20] = biological target: T1, DNA topoisomerase 1 (Homo sapiens); assay: Topoisomerase I […] was evaluated by Fluorescence assay using Ethidium Bromide before heat denaturation of pBR322 DNA at concentration 250 uM; conditions: Escherichia coli; summary of the method: as §2
[21] = biological target: T1, DNA topoisomerase 1 (Homo sapiens); assay: Topoisomerase I […] was evaluated by Fluorescence assay using Ethidium Bromide before heat denaturation of pBR322 DNA at concentration 25 uM; conditions: Escherichia coli; at 25 µM; summary of the method: as §3
[22] = biological target: T1, DNA topoisomerase 1 (Homo sapiens); assay: Topoisomerase I […] was evaluated by Fluorescence assay using Ethidium Bromide before heat denaturation of pBR322 DNA at concentration 50 uM; conditions: Escherichia coli; summary of the method: as §2
[23] = biological target: T1, DNA topoisomerase 1 (Homo sapiens); assay: Topoisomerase I DNA relaxation activity was evaluated by Fluorescence assay using Ethidium Bromide after heat denaturation of pBR322 DNA at concentration 250 uM; conditions: Escherichia coli; summary of the method: as §1

| Compound | Change [1] [%] | Change [2] [%] | Change [3] [%] | Change [4] [%] | CC50 [5] [µg/mL] | Change [8] [%] | Change [9] [%] | Change [10] [%] | inhibition [11] [%] | inhibition [12] [%] | inhibition [13] [%] | inhibition [14] [%] | Change [15] [%] | Change [16] [%] | Change [18] [%] | Change [19] [%] | Change [20] [%] | Change [21] [%] | Change [22] [%] | Change [23] [%] | further results |
| --- | --- | --- | --- | --- | --- | --- | --- | --- | --- | --- | --- | --- | --- | --- | --- | --- | --- | --- | --- | --- | --- |
| CC[C@@]1(O)C(=O)OCc2c1cc1n(c2=O)Cc2cc3ccccc3nc2-1 [CAMPTOTHECIN] | 3 | 7 | 3 | 12 | 0.01 (≈ 0.0287 µM) | – | – | – | – | – | – | – | – | – | – | – | – | – | – | – | Change [6]: 7%; Change [7]: 6% |
| COC(=O)c1cc(NC(=O)c2cc(NC(=O)Cn3cc(C4=C(c5c[nH]c6ccccc56)C(=O)NC4=O)c4ccccc43)cn2C)cn1C | 12 | 7 | 1 | 2 | 58 (≈ 90.1 µM) | 15 | 10 | 4 | 0 | 0 | 0 | 0 | 13 | 24 | 15 | 2 | 33 | 5 | 3 | 3 | Change [17]: 3% |
| CN(C)CCCNC(=O)c1cc(NC(=O)c2cc(NC(=O)c3cc(NC(=O)Cn4cc(C5=C(c6c[nH]c7ccccc67)C(=O)NC5=O)c5ccccc54)cn3C)cn2C)cn1C | 15 | 7 | 20 | 15 | > 100 | 13 | 4 | 6 | 75 | 100 | 25 | 50 | 3 | 14 | 15 | 24 | 28 | 28 | 26 | 13 | Change [17]: 11% |
| COC(=O)c1cc(NC(=O)Cn2cc(C3=C(c4c[nH]c5ccccc45)C(=O)NC3=O)c3ccccc32)cn1C | 12 | 18 | 3 | 1 | 53.2 (≈ 102 µM) | 14 | 17 | 15 | 0 | 0 | 0 | 0 | – | 1 | 12 | 6 | 2 | 2 | 3 | 9 | Change [6]: 18%; Change [7]: 1% |
| COC(=O)c1cc(NC(=O)c2cc(NC(=O)c3cc(NC(=O)Cn4cc(C5=C(c6c[nH]c7ccccc67)C(=O)NC5=O)c5ccccc54)cn3C)cn2C)cn1C | 0 | 9 | 15 | 9 | 77.3 (≈ 101 µM) | 17 | 20 | 14 | 0 | 0 | 0 | 0 | 6 | 36 | 17 | 33 | 52 | 11 | 25 | 3 | Change [17]: 1% |
| CN(C)CCCNC(=O)c1cc(NC(=O)c2cc(NC(=O)Cn3cc(C4=C(c5c[nH]c6ccccc56)C(=O)NC4=O)c4ccccc43)cn2C)cn1C | 15 | 4 | 18 | 10 | 92.3 (≈ 129 µM) | 12 | 14 | 5 | 50 | 75 | < 10 | 25 | 3 | 14 | 3 | 21 | 32 | 2 | 14 | 9 | Change [17]: 7% |
